From ChEMBL document CHEMBL4433207, “Novel Isoxazole Derivatives with Potent FXR Agonistic Activity Prevent Acetaminophen-Induced Liver Injury” (ACS Med Chem Lett, 2019)
Values after ≈ are worked out from the molar mass of the structure shown. Active and inactive are the calls of the source. No cut-off for these calls is given here.

Key:
[1] = target: T1, G-protein coupled bile acid receptor 1 (Homo sapiens) (UniProt Q8TDU6); assay: Agonist activity at human GPBAR1 expressed in HEK293T cells at 10 uM after 18 hrs by cAMP response element driven luciferase reporter gene assay; assay type: functional, cell-based
T1 sequence (whole entry): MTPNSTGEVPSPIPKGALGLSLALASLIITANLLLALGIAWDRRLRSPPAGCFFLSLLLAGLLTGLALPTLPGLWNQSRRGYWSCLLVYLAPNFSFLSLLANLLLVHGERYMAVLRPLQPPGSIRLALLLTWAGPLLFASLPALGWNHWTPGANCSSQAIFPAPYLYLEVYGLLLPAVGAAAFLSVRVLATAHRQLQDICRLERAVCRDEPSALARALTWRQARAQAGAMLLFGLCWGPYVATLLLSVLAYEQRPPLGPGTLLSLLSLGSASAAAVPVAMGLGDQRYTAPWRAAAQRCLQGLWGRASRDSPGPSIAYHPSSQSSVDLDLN

[2] = target: T2, Peroxisome proliferator-activated receptor gamma (Homo sapiens) (UniProt P37231); assay: Transactivation of Gal4-fused PPARgamma LBD (unknown origin) expressed in HepG2 cells at 10 uM after 18 hrs by dual-glo luciferase assay; assay type: cell-based
T2 sequence (whole entry): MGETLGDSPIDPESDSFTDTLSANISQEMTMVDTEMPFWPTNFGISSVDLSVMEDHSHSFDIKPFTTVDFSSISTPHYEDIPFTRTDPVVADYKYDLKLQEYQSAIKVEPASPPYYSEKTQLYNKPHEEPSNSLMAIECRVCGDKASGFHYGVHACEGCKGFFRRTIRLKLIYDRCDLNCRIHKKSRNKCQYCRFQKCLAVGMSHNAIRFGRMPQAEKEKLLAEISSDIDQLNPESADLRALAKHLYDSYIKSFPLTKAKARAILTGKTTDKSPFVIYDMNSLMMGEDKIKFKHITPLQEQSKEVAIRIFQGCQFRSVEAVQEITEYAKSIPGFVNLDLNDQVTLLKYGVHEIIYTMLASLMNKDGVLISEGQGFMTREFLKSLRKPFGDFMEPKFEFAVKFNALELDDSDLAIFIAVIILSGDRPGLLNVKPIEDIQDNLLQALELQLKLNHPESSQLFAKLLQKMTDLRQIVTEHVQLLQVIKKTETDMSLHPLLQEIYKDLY

[3] = target: T3, Oxysterols receptor LXR-beta (Homo sapiens) (UniProt P55055); assay: Transactivation of Gal4-fused LXRbeta LBD (unknown origin) expressed in HepG2 cells at 10 uM after 18 hrs by dual-glo luciferase assay; assay type: cell-based
T3 sequence (whole entry): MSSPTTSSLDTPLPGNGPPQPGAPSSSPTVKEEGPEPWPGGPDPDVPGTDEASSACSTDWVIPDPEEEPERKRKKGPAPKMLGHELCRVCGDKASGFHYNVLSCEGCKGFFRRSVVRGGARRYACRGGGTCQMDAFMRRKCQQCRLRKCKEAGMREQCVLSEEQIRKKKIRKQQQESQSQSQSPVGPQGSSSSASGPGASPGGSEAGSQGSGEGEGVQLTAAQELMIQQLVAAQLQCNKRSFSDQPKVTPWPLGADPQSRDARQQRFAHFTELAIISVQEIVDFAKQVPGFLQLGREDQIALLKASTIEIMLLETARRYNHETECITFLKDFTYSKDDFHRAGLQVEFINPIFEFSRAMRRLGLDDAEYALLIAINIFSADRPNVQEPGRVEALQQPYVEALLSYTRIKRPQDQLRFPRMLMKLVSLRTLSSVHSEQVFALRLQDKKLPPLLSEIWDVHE

[4] = target: T4, Oxysterols receptor LXR-alpha (Homo sapiens) (UniProt Q13133); assay: Transactivation of Gal4-fused LXRalpha LBD (unknown origin) expressed in HepG2 cells at 10 uM after 18 hrs by dual-glo luciferase assay; assay type: cell-based
T4 sequence (whole entry): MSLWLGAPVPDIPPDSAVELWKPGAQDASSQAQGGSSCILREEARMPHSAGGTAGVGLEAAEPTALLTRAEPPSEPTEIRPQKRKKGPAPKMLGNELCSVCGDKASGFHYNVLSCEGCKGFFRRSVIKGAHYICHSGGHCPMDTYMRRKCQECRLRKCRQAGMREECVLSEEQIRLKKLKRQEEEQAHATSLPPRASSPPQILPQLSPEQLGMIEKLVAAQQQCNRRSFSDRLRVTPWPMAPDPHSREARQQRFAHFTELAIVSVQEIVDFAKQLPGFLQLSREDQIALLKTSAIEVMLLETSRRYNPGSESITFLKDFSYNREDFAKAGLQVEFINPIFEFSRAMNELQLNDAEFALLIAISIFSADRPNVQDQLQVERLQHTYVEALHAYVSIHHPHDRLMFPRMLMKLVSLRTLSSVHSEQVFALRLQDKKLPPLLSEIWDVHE

Mus musculus [5] = assay: Hepatoprotective activity against APAP-induced acute liver injury in C57BL/6N mouse assessed as reduction in plasma AST levels at 30 mg/kg, po administered 45 mins after APAP challenge; assay type: functional, organism-based
Procedure, shortened: (§1)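 C57Bl6 mice given a single 500 mg/kg APAP dose, with test agent at 30 mg/kg; surviving mice sacrificed 24 h later, blood and liver collected. Endpoints: serum AST/ALT, liver H&E histology, hepatic Ugt1a1/Ugt2b1/Sult1a1 mRNA, hepatic GSH, SOD activity and MDA, and plasma APAP, APAP-glucuronide and APAP-sulfate by LC–MS/MS. Mean ± SEM, 5–8 animals per group.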

[6] = Metabolic stability in rat liver microsomes assessed as compound remaining at 1 uM up to 40 mins by LC-MS/MS method relative to control
[7] = Aqueous solubility of compound in phosphate buffer at pH 7.4//MeOH after 24 hrs by LC-MS/MS method; assay type: physicochemical
[8] = Half life in rat liver microsomes at 1 uM up to 40 mins by LC-MS/MS method
Mus musculus [9] = assay: Hepatoprotective activity against APAP-induced acute liver injury in C57BL/6N mouse assessed as reduction in plasma ALT levels at 30 mg/kg, po administered 45 mins after APAP challenge; assay type: functional, organism-based; procedure, shortened: as §1
[10] = Intrinsic clearance in rat liver microsomes at 1 uM up to 40 mins by LC-MS/MS method; settings: read-out: CLH

Activity [1] | SMILES | other results
inactive | COC(=O)c1cccc(OCc2ccc(OCc3c(-c4c(Cl)cccc4Cl)noc3C(C)C)cc2)c1 | 
inactive | CC(C)c1onc(-c2c(Cl)cccc2Cl)c1COc1ccc(CO)cc1 | 
inactive | COC(=O)c1ccc(OCc2c(-c3c(Cl)cccc3Cl)noc2C(C)C)cc1 | 
inactive | COC(=O)c1ccc(OCc2ccc(OCc3c(-c4c(Cl)cccc4Cl)noc3C(C)C)cc2)cc1 | 

Second part, the molecule before the results:

SMILES | Activity [1] | other results
CC(C)c1onc(-c2c(Cl)cccc2Cl)c1COc1ccc(COc2cccc(C(=O)O)c2)cc1 | inactive | Activity [2]: inactive; Activity [3]: inactive; Activity [4]: inactive
CC(C)c1onc(-c2c(Cl)cccc2Cl)c1COc1ccc(COc2cccc(CO)c2)cc1 | inactive | 
CC(C)c1onc(-c2c(Cl)cccc2Cl)c1COc1cccc(C#N)c1 | inactive | 
CC(C)c1onc(-c2c(Cl)cccc2Cl)c1COc1ccc(/C=C/c2cccc(C(=O)O)c2)c(Cl)c1 |  | Activity (Mus musculus [5]): Active; remaining at 40 min, 1 µM [6]: 48%; solubility at 24 h [7]: 152 µM (≈ 82.5 µg/mL); half-life at 1 µM [8]: 41 min; Activity (Mus musculus [9]): Active; microsomal CLint at 1 µM [10]: 56 µL/min/mg
CC(C)c1onc(-c2c(Cl)cccc2Cl)c1COc1ccc(-c2cccc(CO)c2)cc1 | inactive | 
CC(C)c1onc(-c2c(Cl)cccc2Cl)c1COc1ccc(COc2ccc(C#N)cc2)cc1 | inactive | 
CC(C)c1onc(-c2c(Cl)cccc2Cl)c1COc1ccc(-c2cccc(C(=O)O)c2)cc1 | inactive | 
